Molecules are shown by their SMILES.

Data set [1] has as its target T1, NPP1 (ectonucleotide pyrophosphatase/phosphodiesterase family member 1) (Homo sapiens, UniProt P22413).
T1 sequence (P22413 whole entry): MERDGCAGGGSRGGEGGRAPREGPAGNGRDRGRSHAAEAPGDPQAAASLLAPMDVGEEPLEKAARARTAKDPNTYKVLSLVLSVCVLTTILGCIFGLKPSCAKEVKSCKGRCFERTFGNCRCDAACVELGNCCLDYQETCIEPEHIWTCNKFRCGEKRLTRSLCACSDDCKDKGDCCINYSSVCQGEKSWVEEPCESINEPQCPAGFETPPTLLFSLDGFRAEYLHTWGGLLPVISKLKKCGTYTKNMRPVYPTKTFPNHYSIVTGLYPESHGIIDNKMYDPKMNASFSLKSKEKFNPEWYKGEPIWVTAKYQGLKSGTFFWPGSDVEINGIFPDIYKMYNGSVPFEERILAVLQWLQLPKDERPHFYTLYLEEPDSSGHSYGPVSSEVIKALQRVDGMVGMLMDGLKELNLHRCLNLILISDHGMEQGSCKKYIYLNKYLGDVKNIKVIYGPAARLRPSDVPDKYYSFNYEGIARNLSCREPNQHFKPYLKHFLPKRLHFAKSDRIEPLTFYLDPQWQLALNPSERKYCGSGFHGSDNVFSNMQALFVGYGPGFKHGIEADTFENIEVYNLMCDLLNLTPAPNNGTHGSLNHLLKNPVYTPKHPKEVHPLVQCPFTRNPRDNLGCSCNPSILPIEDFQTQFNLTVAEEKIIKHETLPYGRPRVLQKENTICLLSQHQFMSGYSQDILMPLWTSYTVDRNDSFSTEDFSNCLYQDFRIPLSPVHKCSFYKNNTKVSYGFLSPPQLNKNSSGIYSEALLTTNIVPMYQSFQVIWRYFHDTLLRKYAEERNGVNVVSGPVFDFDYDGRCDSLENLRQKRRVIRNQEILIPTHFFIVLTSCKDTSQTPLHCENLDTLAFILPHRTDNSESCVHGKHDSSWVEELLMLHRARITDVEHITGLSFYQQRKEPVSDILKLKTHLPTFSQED
Description: Hydrolytic stability of the compound assessed as human NPP1-mediated hydrolysis after 2 hrs by HPLC analysis. It counts as ADME. The settings on record: human NPP1 enzyme, read-out: Activity. Put shortly: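 Human NPP1 extract (56.15 µg) pre-incubated 3 min at 37 °C in 1 mM CaCl2, 200 mM NaCl, 10 mM KCl, 100 mM Tris pH 8.5. Reaction started with 4 mM compound stock and stopped at 2 h in ice-cold 1 M perchloric acid, then neutralized with KOH. Reverse-phase HPLC. Nucleoside monophosphate peak area taken minus an acid-treated no-enzyme control. Mean of two experiments.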

Data set [2] concerns the target T2, NPP3 (ectonucleotide pyrophosphatase/phosphodiesterase family member 3) (Homo sapiens, UniProt O14638).
T2 sequence (O14638 whole entry): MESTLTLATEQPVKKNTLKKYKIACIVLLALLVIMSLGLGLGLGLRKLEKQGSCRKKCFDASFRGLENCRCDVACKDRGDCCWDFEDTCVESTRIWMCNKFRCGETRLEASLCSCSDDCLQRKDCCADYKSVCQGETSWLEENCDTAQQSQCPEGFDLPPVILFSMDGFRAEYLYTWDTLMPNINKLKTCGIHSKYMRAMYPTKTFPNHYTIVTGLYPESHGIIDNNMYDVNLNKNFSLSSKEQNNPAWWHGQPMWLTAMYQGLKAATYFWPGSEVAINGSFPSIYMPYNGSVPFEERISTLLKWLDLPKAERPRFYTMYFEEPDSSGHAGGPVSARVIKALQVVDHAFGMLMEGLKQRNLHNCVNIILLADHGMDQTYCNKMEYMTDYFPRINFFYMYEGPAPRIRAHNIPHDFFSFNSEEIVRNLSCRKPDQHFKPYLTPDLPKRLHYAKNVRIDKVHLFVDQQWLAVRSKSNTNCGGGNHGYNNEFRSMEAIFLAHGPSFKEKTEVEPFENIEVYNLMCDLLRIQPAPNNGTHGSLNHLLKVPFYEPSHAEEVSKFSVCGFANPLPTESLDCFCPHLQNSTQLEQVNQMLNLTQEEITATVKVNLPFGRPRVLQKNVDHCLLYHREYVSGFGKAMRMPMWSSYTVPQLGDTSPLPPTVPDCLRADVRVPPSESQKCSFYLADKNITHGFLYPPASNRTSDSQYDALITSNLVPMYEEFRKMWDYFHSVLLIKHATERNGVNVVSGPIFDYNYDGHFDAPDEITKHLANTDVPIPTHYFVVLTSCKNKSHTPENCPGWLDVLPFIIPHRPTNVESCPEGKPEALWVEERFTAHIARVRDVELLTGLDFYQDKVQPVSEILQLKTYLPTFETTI
Description: Hydrolytic stability of the compound assessed as human NPP3-mediated hydrolysis after 3 hrs by HPLC analysis. It counts as ADME. The settings on record: human NPP3 enzyme, read-out: Activity. An outline of the steps:
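Human NPP1 (56.15 µg) or NPP3 (57.78 µg) extract was pre-incubated 3 min at 37 °C in 1 mM CaCl2, 200 mM NaCl, 10 mM KCl, 100 mM Tris pH 8.5. Reaction was started with 4 mM compound stock and stopped after 2 h (NPP1) or 3 h (NPP3) in ice-cold 1 M perchloric acid, then neutralized with KOH. HPLC measured the nucleoside monophosphate peak area minus a no-enzyme acid control. Mean ± S.D. of two experiments.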

For data set [3], the system named is Serum. Description: Drug metabolism in human serum assessed as nucleoside 5'-monophosphate formation incubated up to 24 hrs by HPLC analysis. It counts as ADME, cell-free. Put shortly: (§1)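 Samples held 0.1 mg compound with human blood serum (180 µL) and RPMI-1640 (540 µL) at 37 °C for 0–24 h. At each time point they were heated to 80 °C for 30 min, treated with CM Sephadex, centrifuged and chloroform-extracted. Analysis was reverse-phase HPLC on peak integrals. Degradation was taken relative to a no-serum control carried through the same workup, and half-lives came from the time course.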

In data set [4] the test system is Serum. Description: Drug metabolism in human serum assessed as nucleoside formation incubated up to 24 hrs by HPLC analysis. It counts as ADME, cell-free. An outline of the steps: as §1
For a further data set, the target named is P2Y purinoceptor 6 (Homo sapiens, UniProt Q15077). Description: Agonist activity at human GFP-tagged P2Y6 receptor expressed in human 1321N1 cells assessed as intracellular calcium mobilization by fura2/AM-based fluorescence spectrophotometry. The class given is functional, cell-based. An outline of the steps: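 Human P2Y2, P2Y4 or P2Y6 receptors with GFP fusion, stably expressed in 1321N1 astrocytoma cells (no endogenous P2X/P2Y), selected with 0.5 mg/mL G418. Cells on coverslips at ~80% density were loaded with 2 µM fura 2/AM plus 0.02% pluronic acid in Na-HBS pH 7.4 for 30 min at 37 °C. Nucleotide was superfused at 37 °C, usually 10^-8 to ≥10^-5 M, sometimes to 10^-4 M. Read-out was 340/380 nm excitation ratio at 510 nm emission. Values are mean maximal amplitude ± SE.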
Sequence of P2Y purinoceptor 6 (Q15077 whole entry, the tested form may be a part): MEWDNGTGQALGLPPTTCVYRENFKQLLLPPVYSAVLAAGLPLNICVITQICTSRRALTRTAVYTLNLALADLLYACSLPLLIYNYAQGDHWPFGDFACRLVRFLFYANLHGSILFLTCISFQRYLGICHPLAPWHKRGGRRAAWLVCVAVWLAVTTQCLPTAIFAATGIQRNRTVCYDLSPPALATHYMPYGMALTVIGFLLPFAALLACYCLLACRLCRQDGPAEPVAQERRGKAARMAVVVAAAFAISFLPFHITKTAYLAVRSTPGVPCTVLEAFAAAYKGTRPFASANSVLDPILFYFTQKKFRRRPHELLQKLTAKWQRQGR
For orientation: A change in cytosolic calcium serves as a functional read-out for many receptors and channels.

The nature of data set [5]: Half life in human serum by HPLC analysis. The class given is ADME, cell-free. An outline of the steps: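 Compound (0.1 mg) incubated with human blood serum and RPMI-1640 medium at 37 °C for 0–24 h. Samples taken at 0.5–12 h intervals, heated to 80 °C for 30 min, treated with CM Sephadex and extracted with chloroform. Analysed by reverse-phase HPLC. Degradation from peak integration, corrected against a serum-free control given the same workup.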

A short description of data set [6]: Drug degradation in KCl/HCl buffer assessed as inorganic phosphate formation by 31P-NMR analysis at pH 1.4. The class given is physicochemical. An outline of the steps:
(§2)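 Sodium salt dissolved in KCl/HCl buffer pH 1.4 containing D2O, held at 37 °C. 31P NMR spectra taken at 15 min, 1 h or 24 h intervals, about every 24 h in multi-day runs. Hydrolysis rate taken from change in integration of one starting-material phosphate signal over time, fit to a pseudo-first-order model.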

Data set [7] in a line: Drug degradation in KCl/HCl buffer assessed as 5-OMe-uridine-H-phosphonate formation by 31P-NMR analysis at pH 1.4. It counts as physicochemical. Put shortly: as §2

The term EC50 denotes the concentration needed to bring the measured effect to its halfway point. Usually half-life stands for how long it takes for the measured level to halve. For `B[P@@](=O)(OC[C@H]1O[C@@H](n2cc(OC)c(=O)[nH]c2=O)[C@H](O)[C@@H]1O)OP(=O)(O)O`, the metabolised at 2 h in data set [1] came out at 15%. Besides, in data set [2], the metabolised at 3 h is 28%. For the same molecule, the Drug metabolism result in the data set with Serum [3] and in the data set on Serum [4] was “Active” throughout. For the same molecule, on P2Y purinoceptor 6, the EC50 is 8 nM. The half-life in data set [5] was 21 h.
As to `[BH3-][P@@](=O)(OC[C@H]1O[C@@H](n2cc(OC)c(=O)[nH]c2=O)[C@H](O)[C@@H]1O)OP(=O)([O-])[O-].[Na+].[Na+].[Na+]`, the Drug degradation entry in data set [6] and in data set [7] was “Active” in each case.

Values taken from ChEMBL document CHEMBL2086311, “UDP made a highly promising stable, potent, and selective P2Y6-receptor agonist upon introduction of a boranophosphate moiety” (Bioorg Med Chem, 2012).
